In ChEMBL document CHEMBL2157930, “Synthesis and structure-activity relationship of berberine analogues in LDLR up-regulation and AMPK activation” (2012):
The source made the active and inactive calls.

What was measured:
HepG2 [1] = experiment: Up regulation of LDLR expression in human HepG2 cells at 10 uM after 12 hrs by RT-PCR relative to untreated control; assay type: functional
Procedure, shortened: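 HepG2 cells (MEM, 10% FBS, about 70% confluent) treated at 10 uM for 12 h. LDLR mRNA measured by real-time RT-PCR, reverse transcription 42 °C for 15 min. Normalized to β-actin by the comparative threshold cycle method and expressed as fold of untreated control (set to 1). Mean ± SEM of 3 separate experiments.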

HepG2 [2] = experiment: Increase in AMPKalpha phosphorylation in human HepG2 cells at 10 uM after 4 hrs by Western blot analysis relative to untreated control relative to total AMPKalpha level; assay type: cell-based
Procedure, shortened: (§1)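 HepG2 cells in MEM with 10% FBS and antibiotics, 37 °C, 5% CO2, plated the day before to about 70% confluence. Treated with vehicle or compound at 10 uM for 4 h. Whole-cell lysates were run on SDS-PAGE and Western blotted for Thr172-phospho-AMPKa and total AMPKa. Bands were scanned and p-AMPKa was expressed as a percentage of total AMPKa. Mean ± SEM of 3 experiments.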

HepG2 [3] = experiment: Increase in total AMPKalpha level in human HepG2 cells at 10 uM after 4 hrs by Western blot analysis relative to untreated control; assay type: functional, cell-based; procedure, shortened: as §1
HepG2 [4] = experiment: Increase in AMPKalpha phosphorylation in human HepG2 cells at 10 uM after 4 hrs by Western blot analysis relative to untreated control; assay type: cell-based; procedure, shortened: as §1
HepG2 [5] = experiment: Induction of AMPKalpha phosphorylation in human HepG2 cells at 10 uM by Western blot analysis relative to untreated control; assay type: cell-based; details: TDE = time-dependent effect
Procedure, shortened: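 Time course in HepG2: cells given 10 uM for different time intervals. Western blot for Thr172-phospho-AMPKa and total AMPKa, bands quantified, p-AMPKa as a percentage of total, compared with untreated cells. Mean ± SEM of 3 repeats.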

L6 = experiment: Induction of AMPKalpha phosphorylation in rat L6 cells; assay type: cell-based
HepG2 [6] = experiment: Induction of AMPKalpha phosphorylation in human HepG2 cells after 4 hrs by Western blot analysis relative to untreated control; assay type: cell-based
Procedure, shortened: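 HepG2 cultured as above, about 70% confluent, then exposed to a range of concentrations for 4 h. Western blot for Thr172-phospho-AMPKa and total AMPKa, densitometry, p-AMPKa as a percentage of total, relative to untreated cells. Mean ± SEM of 3 experiments.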

Row | SMILES | fold change (FC) (HepG2 [1]) | further results
1 | CCOc1cc2c(cc1OC)CC[n+]1cc3c(OC)c(OC)ccc3cc1-2.[Cl-] | 1 | 
2 | COc1cc2c(cc1O)-c1cc3ccc(OC)c(OC)c3c[n+]1CC2.[Cl-] [COLUMBAMINE CHLORIDE] | 1.15 | 
3 | COc1ccc2cc3[n+](cc2c1Cl)CCc1cc2c(cc1-3)OCO2.[Cl-] | 1.12 | 
4 | CCOc1cc2c(cc1OC)-c1cc3cc(OC)c(OC)cc3c[n+]1CC2.[Cl-] | 1.04 | 
5 | CCOc1cc2c(cc1OC)CC[n+]1cc3cc(OC)c(OC)cc3cc1-2.[Cl-] | 0.96 | 
6 | COc1cc(Br)c2cc3[n+](cc2c1O)CCc1cc2c(cc1-3)OCO2.[Cl-] | 0.94 | 
7 | COc1ccc2cc3[n+](cc2c1OC)CCc1cc2c(cc1-3)OCO2.[Cl-] [BERBERINE CHLORIDE] | 2.35 | fold change (FC) (HepG2 [2]): < 3.2; Activity (HepG2 [3]): Active; Activity (HepG2 [4]): Active
8 | COc1cc2c(c(OC)c1OC)-c1cc3ccc(OC)c(OC)c3c[n+]1CC2.[Cl-] | 0.88 | 
9 | COc1cc2cc3[n+](cc2cc1OC)CCc1cc2c(cc1-3)OCO2.[Cl-] [PSEUDOBERBERINE] | 3.23 | fold change (FC) (HepG2 [2]): 2.6; Activity (HepG2 [3]): Active; Activity (HepG2 [5]): tde; Activity (L6): Active; Activity (HepG2 [4]): Active; Activity (HepG2 [6]): Dose-dependent effect
10 | COc1ccc2cc3[n+](cc2c1O)CCc1cc2c(cc1-3)OCO2 |  | Activity (HepG2 [4]): Active
11 | [Cl-].c1c2c(cc3c1OCO3)-c1cc3cc4c(cc3c[n+]1CC2)OCCO4 | 0.96 | 
12 | CCOc1cc2c(cc1OC)-c1cc3ccc(OC)c(OC)c3c[n+]1CC2.[Cl-] | 1.02 | 
13 | COc1cc2cc3[n+](cc2cc1OC)CCc1c-3ccc(OC)c1OC.[Cl-] | 0.92 | 
14 | COc1cc2cc3[n+](cc2c(Cl)c1OC)CCc1cc2c(cc1-3)OCO2.[Cl-] | 0.92 | 
15 | COc1ccc2c(c1OC)CC[n+]1cc3c(OC)c(OC)ccc3cc1-2.[Cl-] | 0.89 | 
16 | COc1ccc2cc3n(cc-2c1=O)CCc1cc2c(cc1-3)OCO2 |  | Activity (HepG2 [4]): Active
17 | COc1ccc2cc3[n+](cc2c1F)CCc1cc2c(cc1-3)OCO2.[Cl-] | 1 | 
18 | CCOc1cc2cc3[n+](cc2cc1OC)CCc1cc2c(cc1-3)OCO2.[Cl-] | 0.91 | 
